Data on four compounds can be found in ChEMBL document CHEMBL1122251, “4-(Aminoalkyl)-7-hydroxy-2(3H)-indolones, a novel class of potent presynaptic dopamine receptor agonists” (J Med Chem, 1983).

The structures appear in SMILES notation.

Assay [1] relates to Canis familiaris. Briefly: Tested in vivo for change in heart rate(HR) in dog after intravenous dose of 3 mg/kg. Type of assay: functional, Canis lupus familiaris.
The subject of assay [2] is Canis familiaris. Briefly: Tested in vivo for change in maximal arterial pressure (MAP) in dog after intravenous dose of 30 mg/kg. It is filed as functional, Canis lupus familiaris, Artery.
The target of assay [3] is Dopamine receptor. Briefly: Tested in vitro for dopamine agonist activity in rabbit ear artery after at a dose of 3 mg/kg. It is filed as functional, Oryctolagus cuniculus. The essentials: (§1)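 Isolated perfused rabbit ear artery preparation, used to assess activation of presynaptic dopamine receptors.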
Assay [4] concerns Canis familiaris. Briefly: Tested in vivo for change in maximal arterial pressure (MAP) in dog after intravenous dose of 30 (ug/kg)/min.
In assay [5] the target is Dopamine receptor. Kind of assay: Tested in vitro for dopamine agonist activity in rabbit ear artery after at a dose of 3 ug/kg. Type of assay: functional, tissue-based, Oryctolagus cuniculus. In outline:
as §1

The subject of assay [6] is Canis familiaris. Kind of assay: Tested in vivo for change in maximal arterial pressure (MAP) in dog after intravenous dose of 300 ug/kg. It is filed as functional, Canis lupus familiaris, Artery. The essentials:
(§2)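 Mean arterial blood pressure was recorded in dogs (N = 2) given the hydrobromide salt by intravenous infusion, dosed as (μg/kg)/min. Values are percent change from the control reading taken just before infusion. The minimum change counted as significant (p < 0.05) was ±5.2%.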

Assay [7] relates to Canis familiaris. Kind of assay: Tested in vivo for change in heart rate (HR) in dog after intravenous dose of 3 ug/kg. Type of assay: functional, Canis lupus familiaris.
The subject of assay [8] is Canis familiaris. Kind of assay: Tested in vivo for change in maximal arterial pressure (MAP) in dog after intravenous dose of 30 ug/kg. Type of assay: functional, Canis lupus familiaris, Artery. The essentials:
as §2

In assay [9] the test system is Canis familiaris. Kind of assay: Tested in vivo for change in maximal arterial pressure (MAP) in dog after intravenous dose of 3 ug/kg. Type of assay: functional, Canis lupus familiaris, Artery. In outline: as §2
Assay [10] concerns Canis familiaris. Kind of assay: Tested in vivo for change in heart rate (HR) in dog after intravenous dose of 30 ug/kg. Type of assay: functional, Canis lupus familiaris.
Assay [11] relates to Canis familiaris. Briefly: Tested in vivo for change in heart rate (HR) in dog after intravenous dose of 300 ug/kg. It is filed as functional, Canis lupus familiaris.
In assay [12] the target is Dopamine receptor. Kind of assay: Tested in vitro for dopamine agonist activity in rabbit ear artery after at a dose of 0.3 mg/kg. Set-up: dose 0.3 mg/kg. Type of assay: functional, Oryctolagus cuniculus.
In assay [13] the test system is Canis familiaris. Briefly: Tested in vivo for change in heart rate (HR) in dog after intravenous dose of 30 (ug/kg)/min.

On to `CCCN(CCC)CCc1ccc(O)c(O)c1`, for which the figures for the Change in assay [1], in assay [2] and in assay [4] were 1.5%, -17.7% and -21.9%, respectively. The EC50 in assay [3] turned out to be 80 nM.
In [5], `NCCc1ccc(O)c2c1CC(=O)N2` returned an EC50 of 116 nM. Besides, the Change was 62.6% in assay [6]; -2.9% in assay [7]; -16.1% in assay [8]; -10.6% in assay [9]; -2.9% in [10]; -15.8% in [11].
Consider `C=CCN1CCc2c(cc(O)c(O)c2Cl)C(c2ccc(O)cc2)C1` (stereo unspecified), for which the EC50 in assay [12] came out at 122 nM.
Turning to `CCCN(CCC)CCc1ccc(O)c2c1CC(=O)N2` [SKF-89124A], the figures for the Change in assay [13], in assay [2] and in assay [4] were -6.9%, 28.4% and 28.4%, respectively. The EC50 in [12] turned out to be 1.8 nM.
